# Experimental data published in ChEMBL document CHEMBL1125154, “An approach to trapping gamma-glutamyl radical intermediates proposed for vitamin K dependent carboxylase: alpha,beta-methyleneglutamic acid” (1990).
# Tests used:
# [1] = target: T1, Vitamin K-dependent gamma-carboxylase (Rattus norvegicus) (UniProt O88496); test: Vitamin K-dependent gamma-carboxylase activity was assayed in liver microsomes prepared from vitamin K deficient rats incubated at 17 degree Celsius for 30 min; settings: Microsome
# T1 sequence (whole entry): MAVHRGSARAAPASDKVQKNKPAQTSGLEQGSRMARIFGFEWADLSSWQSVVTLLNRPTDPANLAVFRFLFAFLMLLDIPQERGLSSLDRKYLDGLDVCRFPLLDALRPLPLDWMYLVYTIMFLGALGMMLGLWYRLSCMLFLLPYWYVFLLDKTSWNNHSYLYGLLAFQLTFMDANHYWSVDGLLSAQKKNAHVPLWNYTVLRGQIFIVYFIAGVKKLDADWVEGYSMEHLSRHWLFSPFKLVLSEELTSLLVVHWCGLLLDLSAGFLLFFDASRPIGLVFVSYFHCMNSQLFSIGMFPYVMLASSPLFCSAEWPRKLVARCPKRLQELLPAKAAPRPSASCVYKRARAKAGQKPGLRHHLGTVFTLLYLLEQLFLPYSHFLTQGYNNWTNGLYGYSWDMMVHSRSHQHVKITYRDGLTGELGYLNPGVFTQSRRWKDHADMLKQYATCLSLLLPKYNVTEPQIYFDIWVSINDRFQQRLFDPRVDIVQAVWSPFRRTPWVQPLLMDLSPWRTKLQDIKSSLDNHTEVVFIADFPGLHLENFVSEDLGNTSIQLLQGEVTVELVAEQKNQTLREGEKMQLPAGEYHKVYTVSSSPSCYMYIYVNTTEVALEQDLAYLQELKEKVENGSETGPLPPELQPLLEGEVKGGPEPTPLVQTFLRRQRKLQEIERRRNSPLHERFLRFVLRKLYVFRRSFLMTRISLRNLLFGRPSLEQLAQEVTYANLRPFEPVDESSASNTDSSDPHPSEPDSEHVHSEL
# Summary of the method: (§1)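 Rat liver microsomes from vitamin K deficient animals were used, following the Wood and Suttie method. Carboxylation was read as ¹⁴CO₂ incorporation into the Glu-site substrate, in dpm. The cyclopropyl analogue was tested at 2 mM, the Glu-site substrate at 1 mM, each alone or combined. Incubation ran at 17 °C for 30 min. Values are mean ± SD of four values.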
# [2] = organism: Rattus norvegicus; test: Epoxide formation after incubation at 17 degree Centigrade for 60 min; type: functional
# Summary of the method: (§2)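 Microsomes came from vitamin K deficient rats dosed with 1 mg phylloquinone (ic) 15 min before killing. Incubation ran at 17 °C for 60 min, with the analogue at 5 mM and/or the Glu-site substrate at 0.5 mM. To extract, 0.5 mL of mix was quenched with 2 volumes of 3:2 2-propanol–hexane, vortexed, held 15 min at 4 °C, and centrifuged. The hexane layer was dried under N₂ and epoxide reported as nmol. Values are mean ± SD of four values.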
# [3] = target: T1, Vitamin K-dependent gamma-carboxylase (Rattus norvegicus); test: Vitamin K-dependent gamma-carboxylase activity was assayed in liver microsomes prepared from vitamin K deficient rats incubated at 17 degree Celsius for 60 min; settings: Microsome
# Summary of the method: (§3)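 Liver microsomal carboxylase came from vitamin K deficient rats. Activity was taken as ¹⁴CO₂ incorporation into the Glu-site substrate, in dpm. The analogue was present at 5 mM and/or the Glu-site substrate at 0.5 mM. Incubation ran at 17 °C for 60 min. Values are mean ± SD of four values.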
# [4] = target: T1, Vitamin K-dependent gamma-carboxylase (Rattus norvegicus); test: Inhibition of Vitamin K-dependent gamma-carboxylase was determined at a concentration of 2 mM, incubations were at 17 degree Celsius for 30 minutes; summary of the method: as §1
# [5] = target: T1, Vitamin K-dependent gamma-carboxylase (Rattus norvegicus); test: Inhibition of Vitamin K-dependent gamma-carboxylase was determined at a concentration of 5 mM, incubations were at 17 degree Centigrade for 60 minutes
# [6] = organism: Rattus norvegicus; test: Epoxide formation was determined at a concentration 0.5 mM of compound along with 5 mM of 1-tert-Butoxycarbonylamino-2-carboxymethyl-cyclopropanecarboxylic acid benzyl ester; type: functional; summary of the method: as §2
# [7] = organism: Rattus norvegicus; test: Epoxide formation was determined at a concentration of 0.5 mM incubation at 17 degree Celsius for 60 minutes; type: functional; summary of the method: as §2
# [8] = target: T1, Vitamin K-dependent gamma-carboxylase (Rattus norvegicus); test: Inhibition of Vitamin K-dependent gamma-carboxylase was determined at a concentration of 1 mM, incubations were at 17 degree Centigrade for 30 minutes; summary of the method: as §1
# [9] = target: T1, Vitamin K-dependent gamma-carboxylase (Rattus norvegicus); test: Inhibition of vitamin K dependent carboxylase was determined at a concentration of 0.5 mM of compound along with 5 mM of 1-tert-Butoxycarbonylamino-2-carboxymethyl-cyclopropanecarboxylic acid benzyl ester; summary of the method: as §3
# [10] = target: T1, Vitamin K-dependent gamma-carboxylase (Rattus norvegicus); test: Inhibition of Vitamin K-dependent gamma-carboxylase was determined at a concentration of 0.5 mM, incubations were at 17 degree Celsius for 60 minutes
# [11] = target: T1, Vitamin K-dependent gamma-carboxylase (Rattus norvegicus); test: Inhibition of vitamin K dependent carboxylase was determined at a concentration of 1 mM of compound along with 2 mM of 1-tert-Butoxycarbonylamino-2-carboxymethyl-cyclopropanecarboxylic acid benzyl ester; summary of the method: as §1
# [12] = organism: Rattus norvegicus; test: Compound was evaluated for the epoxide formation at 5 mM incubations were at 17 degree Celsius for 60 minutes; type: functional; summary of the method: as §2
# [13] = target: T1, Vitamin K-dependent gamma-carboxylase (Rattus norvegicus); test: Vitamin K-dependent gamma-carboxylase activity was assayed in liver microsomes prepared from vitamin K deficient rats incubated at 17 degree Celsius for 60 min (compounds tested the ratio of 5 mM 19 and 0.5 mM 20); settings: Microsome; summary of the method: as §3
# [14] = target: T1, Vitamin K-dependent gamma-carboxylase (Rattus norvegicus); test: Vitamin K-dependent gamma-carboxylase activity was assayed in liver microsomes prepared from vitamin K deficient rats incubated at 17 degree Celsius for 30 min (compounds tested the ratio of 2 mM 19 and 1 mM 20); settings: Microsome; summary of the method: as §1
# [15] = organism: Rattus norvegicus; test: Epoxide formation after incubation at 17 degree Celsius for 60 min (compounds tested the ratio of 5 mM 19 and 0.5 mM 20); type: functional; summary of the method: as §2
smiles,measurement,setting,value
CC(C)(C)OC(=O)NC(CCC(=O)O)C(=O)OCc1ccccc1 (stereo not given),Carboxylase activity,[1],5800 dpm
same,Epoxide formation,[2],7.1 nmol
same,Carboxylase activity,[3],12600 dpm
CC(C)(C)OC(=O)NC1(C(=O)OCc2ccccc2)CC1CC(=O)O (stereo not given) [listing 1 of 2 here],Carboxylase activity,[4],300 dpm
same,Carboxylase activity,[5],690 dpm
CC(C)(C)OC(=O)N[C@H](CCC(=O)O)C(=O)OCc1ccccc1,Epoxide formation,[6],6.7 nmol
same,Epoxide formation,[7],7.1 nmol
same,Carboxylase activity,[8],5800 dpm
same,Carboxylase activity,[9],12200 dpm
same,Carboxylase activity,[10],12600 dpm
same,Carboxylase activity,[11],5770 dpm
CC(C)(C)OC(=O)NC1(C(=O)OCc2ccccc2)CC1CC(=O)O (stereo not given) [listing 2 of 2 here],Epoxide formation,[12],5.1 nmol
CC(C)(C)OC(=O)NC(CCC(=O)O)C(=O)OCc1ccccc1.CC(C)(C)OC(=O)NC1(C(=O)OCc2ccccc2)CC1CC(=O)O (stereo not given) [listing 1 of 2 here],Carboxylase activity,[13],12200 dpm
same,Carboxylase activity,[14],5770 dpm
CC(C)(C)OC(=O)NC(CCC(=O)O)C(=O)OCc1ccccc1.CC(C)(C)OC(=O)NC1(C(=O)OCc2ccccc2)CC1CC(=O)O (stereo not given) [listing 2 of 2 here],Epoxide formation,[15],6.7 nmol
